Each structure is given as a SMILES string.

Common to all, as to type: cell-based
One assay deals with D(1A) dopamine receptor (Homo sapiens, UniProt P21728). The experiment in a line: Displacement of [3H]SCH-23390 from human dopamine D1 receptor expressed in HEK293 cells. A general note: Displacement assays read how much labelled ligand stays bound in the presence of the test substance.
Assay [1] has as its target T1, 5-hydroxytryptamine receptor 1A (Rattus norvegicus, UniProt P19327).
T1 sequence (P19327 whole entry): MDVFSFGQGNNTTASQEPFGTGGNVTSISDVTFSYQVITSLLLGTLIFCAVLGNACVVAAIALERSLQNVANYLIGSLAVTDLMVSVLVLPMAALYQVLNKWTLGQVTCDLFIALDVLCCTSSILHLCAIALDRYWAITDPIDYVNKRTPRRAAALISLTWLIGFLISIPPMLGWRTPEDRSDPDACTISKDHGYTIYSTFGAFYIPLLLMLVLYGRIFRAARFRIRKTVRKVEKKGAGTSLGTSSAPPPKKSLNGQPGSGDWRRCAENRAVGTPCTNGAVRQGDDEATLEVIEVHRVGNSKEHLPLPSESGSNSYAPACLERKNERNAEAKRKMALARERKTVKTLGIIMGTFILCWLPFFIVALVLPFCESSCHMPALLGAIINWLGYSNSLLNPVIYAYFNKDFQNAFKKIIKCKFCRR
The experiment in a line: Displacement of [3H]8-OH-DPAT from rat 5HT1A receptor expressed in CHO cells.

Assay [2] concerns the target T2, 5-hydroxytryptamine receptor 1A (Rattus norvegicus) (UniProt P19327).
T2 sequence (whole entry): T1 sequence (P19327 whole entry)
The experiment in a line: Displacement of [3H]8-OH-DPAT from rat 5HT1A receptor expressed in CHO cells at 10 uM. The gist of the method: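 Duplicate incubations ran 50 min at 30 °C in 50 mM Tris, 4 mM MgCl2, pH 7.4. Nonspecific binding was set with 10 µM WAY100635. Bound ligand was separated on GF/B filters, washed with cold Tris/EDTA buffer, and counted by liquid scintillation.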

The target of another assay is D(2) dopamine receptor (Homo sapiens, UniProt P14416). The experiment in a line: Displacement of [3H]spiperone from human dopamine D2 receptor expressed in HEK293 cells.
Chain of D(2) dopamine receptor (P14416 whole entry): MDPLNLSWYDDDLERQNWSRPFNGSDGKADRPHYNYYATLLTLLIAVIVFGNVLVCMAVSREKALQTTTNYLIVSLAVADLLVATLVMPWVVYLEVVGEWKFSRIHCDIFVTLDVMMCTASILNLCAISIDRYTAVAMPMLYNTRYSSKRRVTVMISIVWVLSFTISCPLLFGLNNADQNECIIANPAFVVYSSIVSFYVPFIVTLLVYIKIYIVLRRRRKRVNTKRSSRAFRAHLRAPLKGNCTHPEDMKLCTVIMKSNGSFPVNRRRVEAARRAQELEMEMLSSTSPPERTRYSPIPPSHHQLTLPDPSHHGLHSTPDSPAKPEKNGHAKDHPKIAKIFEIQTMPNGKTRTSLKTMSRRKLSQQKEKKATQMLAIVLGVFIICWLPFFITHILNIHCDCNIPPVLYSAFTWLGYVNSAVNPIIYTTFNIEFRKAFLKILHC

Chain of D(1A) dopamine receptor (P21728 whole entry): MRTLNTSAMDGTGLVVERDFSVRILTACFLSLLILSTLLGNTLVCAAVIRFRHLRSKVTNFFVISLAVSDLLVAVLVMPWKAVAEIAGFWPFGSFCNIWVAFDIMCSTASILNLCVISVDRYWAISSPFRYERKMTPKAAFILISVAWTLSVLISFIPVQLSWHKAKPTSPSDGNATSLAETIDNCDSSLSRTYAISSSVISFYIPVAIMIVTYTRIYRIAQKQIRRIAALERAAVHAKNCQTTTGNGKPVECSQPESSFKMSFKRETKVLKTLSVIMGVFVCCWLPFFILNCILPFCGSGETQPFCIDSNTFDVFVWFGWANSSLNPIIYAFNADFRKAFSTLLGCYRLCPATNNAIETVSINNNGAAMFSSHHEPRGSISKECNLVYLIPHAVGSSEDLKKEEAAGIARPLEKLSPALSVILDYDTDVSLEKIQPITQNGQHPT

One may read the Ki as the dissociation constant of the complex between target and ligand, obtained from inhibition or displacement. Low values mean higher affinity, high ones lower affinity. For `COc1cc2c3c(c1)-c1c(N)cccc1C[C@H]3N(C)CC2`, the inhibition constant Ki on D(1A) dopamine receptor came out at 78 nM; in assay [1] it was 640 nM. In assay [2], the Activity worked out at 94%.
On to `CN1CCc2c3c(cc4nc(N)sc24)-c2c(ccc(O)c2O)C[C@H]31`, for which the Ki is 2520 nM at D(1A) dopamine receptor and 328 nM at D(2) dopamine receptor.
As for `CN1CCc2cc(N)cc3c2[C@H]1Cc1cccc(N)c1-3`, the figures for the inhibitory constant (Ki) (on D(1A) dopamine receptor; in assay [1]) were 2920 nM and 2300 nM, respectively. This compound showed an Activity in assay [2] of 48.1%.
In turn, `COc1cc2c3c(c1)-c1c(ccc4sc(N)nc14)C[C@H]3N(C)CC2` came in with an Activity in assay [2] of 48.1%.
In the case of `NCCc1c[nH]c2ccc(O)cc12`, the Activity in assay [2] was 100%.
For `CCCCC(=O)Oc1cccc2c1-c1cc(OC)cc3c1[C@@H](C2)N(C)CC3`, the figures for the Ki (on D(1A) dopamine receptor; in assay [1]) were 116 nM and 151 nM, respectively. Further, the Activity in assay [2] amounted to 100%.

These data come from ChEMBL document CHEMBL1155028, “Synthesis and pharmacological investigation of novel 2-aminothiazole-privileged aporphines” (Bioorg Med Chem, 2008).
